Experiment [1] relates to MT4. In words: Compound was evaluated for inhibitory effect against MT-4 cells of HIV-2 at a concentration of 20(21.4) ug/mL (uM). In kind it is functional, Homo sapiens. The essentials: (§1)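 HIV-2 (ROD strain) infected MT-4 cells at multiplicity of infection 0.02, incubated with a range of compound concentrations for 4 days. Viable cells counted by MTT method. Per-concentration inhibition of virus-induced cytopathogenicity; values are means of two separate experiments.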

The test system of experiment [2] is MT4. Kind of experiment: Cell viability at a concentration of 100(107) ug/mL (uM). In kind it is functional, Homo sapiens.
Experiment [3] relates to MT4. In words: Compound tested for its inhibition of HIV-1 induced cytopathogenicity in MT-4 cells. In kind it is functional. The conditions noted are these: Homo sapiens, read-out: ED50 (the source's name). The essentials:
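MT-4 cells infected with HIV-1 (HTLV-III_B) at MOI 0.02 and incubated 4 days with a range of compound concentrations. Viable cells were counted by MTT. ED50 is the 50% antiviral dose from inhibition of virus-induced cytopathogenicity, given as the mean of two separate experiments.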
(Cytopathic effects are the visible damage that an infection or toxin causes in cultured cells.)

Experiment [4] deals with MT4. In words: Compound was evaluated for inhibitory effect against MT-4 cells of HIV-2 at a concentration of 0.8(0.9) ug/mL (uM). In kind it is functional, Homo sapiens. The essentials:
as §1

Experiment [5] deals with Human immunodeficiency virus type 1 reverse transcriptase (Human immunodeficiency virus 1) (UniProt Q72547). In words: Compound tested for % inhibition of cell-free HIV-1 Reverse Transcriptase at a concentration of 535 uM. Summed up:
(§2)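 HIV-1 RT from partially purified, concentrated disrupted virions. Reaction at 37 °C for 30 min in 50 mM Tris-HCl pH 8.4, 2 mM DTT, 100 mM KCl, 10 mM MgCl2, 0.1% Triton X-100, with 1 µCi [methyl-3H]dTTP (30 Ci/mmol) and 0.01 unit poly(rA)·oligo(dT). Stopped with 5% TCA; precipitate collected on glass-fiber filters and counted by liquid scintillation. Experimental variation at most 10%.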

Experiment [6] has the same target. In words: Compound tested for % inhibition of cell-free HIV-1 Reverse Transcriptase at a concentration of 21.4 uM. The essentials: as §2
Experiment [7] deals with MT4. Kind of experiment: Compound was evaluated for inhibitory effect against MT-4 cells of HIV-1 at a concentration of 4(4.3) ug/mL (uM). In kind it is functional, Homo sapiens. Summed up: (§3)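 HIV-1 (HTLV-III_B) infected MT-4 cells at multiplicity of infection 0.02, incubated with a range of compound concentrations for 4 days. Viable cells counted by MTT method. Per-concentration inhibition of virus-induced cytopathogenicity; values are means of two separate experiments.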

Experiment [8] concerns MT4. Kind of experiment: Compound was evaluated for inhibitory effect against MT-4 cells of HIV-1 at a concentration of 20(21.4) ug/mL (uM). In kind it is functional, Homo sapiens. Summed up: as §3
Experiment [9] relates to MT4. Kind of experiment: Compound tested for its inhibition of HIV-2 induced cytopathogenicity in MT-4 cells. In kind it is functional. To be noted: Homo sapiens, read-out: ED50 (the source's name). The essentials:
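MT-4 cells infected with HIV-2 (ROD) at MOI 0.02 and incubated 4 days with a range of compound concentrations. Viable cells were counted by MTT. ED50 is the dose giving 50% inhibition of virus-induced cytopathogenicity, given as the mean of two separate experiments.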

For experiment [10], the target named is Human immunodeficiency virus type 1 reverse transcriptase (Human immunodeficiency virus 1) (UniProt Q72547). In words: Inhibitory dose at a concentration 535 uM cell-free HIV-1 Reverse Transcriptase. The essentials:
as §2

Experiment [11] has the same target. In words: Compound tested for % inhibition of cell-free HIV-1 Reverse Transcriptase at a concentration of 4.3 uM. Summed up:
as §2

For experiment [12], the system named is Human immunodeficiency virus 1. In words: Compound tested for % inhibition of giant cell formation at a concentration of 107 uM.
For experiment [13], the system named is MT4. In words: Compound was evaluated for inhibitory effect against MT-4 cells of HIV-2 at a concentration of 100(107) ug/mL (uM). In kind it is functional, Homo sapiens. The essentials:
as §1

The subject of experiment [14] is MT4. In words: Cell viability at a concentration of 0.8(0.9) ug/mL (uM). In kind it is functional, Homo sapiens.
For experiment [15], the system named is MT4. In words: Compound was evaluated for inhibitory effect against MT-4 cells of HIV-1 at a concentration of 0.8(0.9) ug/mL (uM). In kind it is functional, Homo sapiens. Summed up:
as §3

Experiment [16] concerns MT4. In words: Compound was evaluated for inhibitory effect against MT-4 cells of HIV-1 at a concentration of 100(107) ug/mL (uM). In kind it is functional, Homo sapiens. The essentials: as §3
Experiment [17] concerns MT4. In words: Cell viability at a concentration of 20(21.4) ug/mL (uM). In kind it is functional, Homo sapiens.
For experiment [18], the system named is MT4. In words: Compound tested for its ability to reduce viability of mock-infected MT-4 cells. In kind it is functional. To be noted: Homo sapiens, read-out: CD50 (the source's name). The essentials:
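Mock-infected MT-4 cells were incubated 4 days with a range of compound concentrations, and viability was read by MTT. CD50 is the 50% cytotoxic dose from reduced viability, given as the mean of two separate experiments.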

Experiment [19] has as its system MT4. In words: Cell viability at a concentration of 4(4.3) ug/mL (uM). In kind it is functional, Homo sapiens.
Experiment [20] relates to MT4. Kind of experiment: Compound was evaluated for inhibitory effect against MT-4 cells of HIV-2 at a concentration of 4(4.3) ug/mL (uM). In kind it is functional, Homo sapiens. The essentials:
as §1

For experiment [21], the system named is MT4. In words: Cell viability at a concentration of 4(3.9) ug/mL (uM). In kind it is functional, Homo sapiens.
Experiment [22] relates to MT4. In words: Compound was evaluated for inhibitory effect against MT-4 cells of HIV-2 at a concentration of 0.8(0.8) ug/mL (uM). In kind it is functional, Homo sapiens. Summed up: as §1
Experiment [23] concerns the target Human immunodeficiency virus type 1 reverse transcriptase (Human immunodeficiency virus 1) (UniProt Q72547). Kind of experiment: Compound tested for % inhibition of cell-free HIV-1 Reverse Transcriptase at a concentration of 19.6 uM. Summed up:
(§4)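 HIV-1 RT came from disrupted, partially purified, concentrated virions. Reaction ran 30 min at 37 °C in 50 mM Tris-HCl pH 8.4 with 2 mM DTT, 100 mM KCl, 10 mM MgCl2, 0.1% Triton X-100, [methyl-3H]dTTP (1 µCi, 30 Ci/mmol), poly(rA)·oligo(dT) template and compound. It was stopped with 5% TCA, and precipitate was filter-collected and scintillation-counted. Variation was at most 10%.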

For experiment [24], the system named is MT4. In words: Cell viability at a concentration of 0.8(0.8) ug/mL (uM). In kind it is functional, Homo sapiens.
Experiment [25] addresses Human immunodeficiency virus type 1 reverse transcriptase (Human immunodeficiency virus 1) (UniProt Q72547). In words: Inhibitory dose at a concentration 490 uM cell-free HIV-1 Reverse Transcriptase. The essentials: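 HIV-1 RT from disrupted, partially purified and concentrated virions. 37 °C for 30 min in 50 mM Tris-HCl pH 8.4, 2 mM DTT, 100 mM KCl, 10 mM MgCl₂, 0.1% Triton X-100, 1 µCi [methyl-³H]dTTP, 0.01 unit poly(rA)·oligo(dT). Stopped with 5% TCA; precipitate collected on glass-fiber filters and counted by scintillation. Means of two experiments; variation ≤10%.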

The target is the same in experiment [26]. Kind of experiment: Compound tested for % inhibition of cell-free HIV-1 Reverse Transcriptase at a concentration of 490 uM. The essentials: as §4
For experiment [27], the system named is MT4. In words: Cell viability at a concentration of 100(98) ug/mL (uM). In kind it is functional, Homo sapiens.
The test system of experiment [28] is MT4. In words: Compound was evaluated for inhibitory effect against MT-4 cells of HIV-2 at a concentration of 20(19.6) ug/mL (uM). In kind it is functional, Homo sapiens. The essentials: as §1
The subject of experiment [29] is MT4. In words: Compound was evaluated for inhibitory effect against MT-4 cells of HIV-2 at a concentration of 100(98) ug/mL (uM). In kind it is functional, Homo sapiens. Summed up: as §1
The subject of experiment [30] is MT4. Kind of experiment: Compound was evaluated for inhibitory effect against MT-4 cells of HIV-2 at a concentration of 4(3.9) ug/mL (uM). In kind it is functional, Homo sapiens. The essentials:
as §1

The test system of experiment [31] is MT4. Kind of experiment: Cell viability at a concentration of 20(19.6) ug/mL (uM). In kind it is functional, Homo sapiens.
Experiment [32] concerns MT4. Kind of experiment: Compound was evaluated for inhibitory effect against MT-4 cells of HIV-1 at a concentration of 100(98) ug/mL (uM). In kind it is functional, Homo sapiens. Summed up: as §3
For experiment [33], the target named is Human immunodeficiency virus type 1 reverse transcriptase (Human immunodeficiency virus 1) (UniProt Q72547). Kind of experiment: Compound tested for % inhibition of cell-free HIV-1 Reverse Transcriptase at a concentration of 3.9 uM. Summed up: as §4
Experiment [34] deals with MT4. In words: Compound was evaluated for inhibitory effect against MT-4 cells of HIV-1 at a concentration of 20(19.6) ug/mL (uM). In kind it is functional, Homo sapiens. Summed up: as §3
The test system of experiment [35] is MT4. Kind of experiment: Compound was evaluated for inhibitory effect against MT-4 cells of HIV-1 at a concentration of 4(3.9) ug/mL (uM). In kind it is functional, Homo sapiens. The essentials:
as §3

The test system of a further experiment is MOLT-4 (Homo sapiens). Kind of experiment: Compound tested for % inhibition of giant cell formation at a concentration of 98 uM.
Experiment [36] relates to MT4. In words: Compound was evaluated for inhibitory effect against MT-4 cells of HIV-1 at a concentration of 0.8(0.8) ug/mL (uM). In kind it is functional, Homo sapiens. The essentials: as §3
Experiment [37] concerns Human immunodeficiency virus 1. Kind of experiment: Compound tested for % inhibition of giant cell formation at a concentration of 98 uM.

As to `O=C(CCCCCCCCCCC(=O)Nc1cc(S(=O)(=O)O)cc2cc(S(=O)(=O)[O-])cc(O)c12)Nc1cc(S(=O)(=O)O)cc2cc(S(=O)(=O)[O-])cc(O)c12.[Na+].[Na+]`, the Inhibition stood at 4% with MT4 [1]; 3% in the experiment on MT4 [4]; 2% in the experiment with MT4 [7]; 14% in the experiment on MT4 [8]; 100% in the experiment on MT4 [13]; 0% in the experiment with MT4 [15]. The Inhibition with MT4 [16] amounted to 100%; in the experiment with MT4 [20], 3%. Further, the Cell viability in the experiment with MT4 [2] was 0; in the experiment on MT4 [14], 4; in the experiment with MT4 [17], 9; with MT4 [19], 5. The EC50 came to 39 µg/mL in the experiment with MT4 [3] and 43 µg/mL in the experiment on MT4 [9]. In addition, the inhibition in experiment [5] amounted to 100%; in experiment [6], 44%; in experiment [11] it was 15%; in experiment [12], 99%. The compound further showed an ID50 in experiment [10] of 160 µg/mL. Besides, the CC50 in the experiment on MT4 [18] is over 100 µg/mL.
As to `O=S(=O)([O-])c1cc(O)c2c(NS(=O)(=O)c3ccc(-c4ccc(S(=O)(=O)Nc5cc(S(=O)(=O)[O-])cc6cc(S(=O)(=O)[O-])cc(O)c56)cc4)cc3)cc(S(=O)(=O)[O-])cc2c1.[Na+].[Na+].[Na+].[Na+]`, the EC50 was found to be 7.8 µg/mL with MT4 [3] and 37 µg/mL with MT4 [9]. Also, the Cell viability in the experiment on MT4 [21], in the experiment on MT4 [24], in the experiment on MT4 [27] and with MT4 [31] was 0 throughout. The Inhibition was 6% in the experiment on MT4 [22]; 20% in the experiment on MT4 [28]; 100% in the experiment on MT4 [29]; 7% with MT4 [30]; 100% in the experiment on MT4 [32]; 100% in the experiment on MT4 [34]. For the same compound, the Inhibition worked out at 15% with MT4 [35] and 5% in the experiment on MT4 [36]. Besides, the inhibition in [23] came out at 30%; in experiment [26], 100%; in experiment [33] it was 0%; in experiment [37], 100%. Also, the ID50 in experiment [25] was 190 µg/mL. Besides, the CC50 in the experiment with MT4 [18] is over 100 µg/mL. In the experiment on MOLT-4 (Homo sapiens), this compound registered an inhibition at 98 µM of 100%.

A word on the Inhibition: it is the drop in the measured response relative to a control, in per cent. As a reminder, the inhibition is how much of the control response was suppressed.

For the origin of these results see ChEMBL document CHEMBL1125724, “Potential anti-AIDS agents. Synthesis and antiviral activity of naphthalenesulfonic acid derivatives against HIV-1 and HIV-2” (1991).
